Structures are written as SMILES.

Assay type in all cases: functional
Experiment [1] can be described thus: Cytotoxicity against human breast cancer cells after 48 hrs. The conditions noted are these: Cancer cell lines; for CC50: read-out: LC50 (the source's name). In short, it runs like this: (§1)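 NCI 60-line panel. Compounds were dissolved in DMSO and tested at five 10-fold dilutions, the highest 10^-4 M (10^-3 M where footnoted), over 48 h of incubation. The readouts were GI50, TGI and LC50 in μM, with the panel mean also given. Only compounds passing a 10^-5 M single-dose prescreen were tested; some were repeated and averaged over two experiments.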

The nature of experiment [2]: Cytotoxicity against human prostate cancer cells after 48 hrs. The conditions noted are these: Cancer cell lines; for CC50: read-out: LC50 (the source's name). In short, it runs like this: as §1
Experiment [3] in a line: Cytotoxicity against human ovarian cancer cells after 48 hrs. To be noted: Cancer cell lines. In a few lines:
as §1

A short description of experiment [4]: Cytotoxicity against human colon cancer cells after 48 hrs. The conditions noted are these: Cancer cell lines; for CC50: read-out: LC50 (the source's name). In a few lines:
as §1

Experiment [5] is described as follows: Cytotoxicity against human melanoma cells after 48 hrs. To be noted: Melanoma cell. In short, it runs like this:
as §1

Experiment [6] in a line: Cytotoxicity against human CNS cancer cells after 48 hrs. To be noted: Cancer cell lines; for CC50: read-out: LC50 (the source's name). In a few lines:
as §1

A short description of experiment [7]: Cytotoxicity against human leukemia cells after 48 hrs. The conditions noted are these: for GI50 / TGI: Leukemia cell. In short, it runs like this: as §1
Experiment [8] in a line: Cytotoxicity against human renal cancer cells after 48 hrs. To be noted: Cancer cell lines. In short, it runs like this:
as §1

A short description of experiment [9]: Cytotoxicity against human NSCLC cells after 48 hrs. In short, it runs like this:
as §1

Consider `COc1cc2c(/C=C3/C(=O)Nc4ccc(O)cc43)c(Cl)n(Cc3cc(OC)c(OC)c(OC)c3)c2cc1C`, for which the GI50 (commonly the concentration that inhibits growth by half) is 1.41 µM in experiment [1]; 2.29 µM in experiment [2]; 2.34 µM in experiment [3]; 2.29 µM in experiment [4]; 1.45 µM in [5]; 2.04 µM in experiment [6]. For the same molecule, the values for the GI50 in experiment [7], in [8] and in experiment [9] were 1.41 µM, 2.75 µM and 2.4 µM, respectively. Moreover, the concentration for total growth inhibition (TGI) (as a rule, the concentration at which net growth stops) in [1] stood at 34.7 µM; in experiment [2] it was 50.1 µM; in experiment [3] it was 43.6 µM; in [4] it was 49 µM; in experiment [5] it was 11.5 µM; in experiment [6], 34.7 µM. Besides, the results for the TGI in experiment [7], in experiment [8] and in experiment [9] were 18.6 µM, 33.1 µM and 32.4 µM, respectively.

Turning to `COc1ccc2c(c1)/C(=C\c1c(Cl)n(Cc3cc(OC)c(OC)c(OC)c3)c3cc(C)c(OC)cc13)C(=O)N2`, the 50% growth inhibitory concentration (GI50) worked out at 10.2 µM in experiment [1]; 14.5 µM in experiment [2]; 33.1 µM in [3]; 11 µM in experiment [4]; 14.8 µM in experiment [5]; 16.2 µM in experiment [6]. Moreover, the GI50 in [7] worked out at 6.17 µM; in experiment [8], 29.5 µM; in experiment [9] it was 20.4 µM. The TGI amounted to 57.5 µM in experiment [1]; 95.5 µM in experiment [2]; 85.1 µM in experiment [4]; 75.9 µM in [5]; 75.9 µM in [6]; 77.6 µM in experiment [7]. Also, net growth in [9] stopped (TGI) at 97.7 µM.

In the case of `COc1cc2c(/C=C3/C(=O)Nc4ccc(Cl)cc43)c(Cl)n(Cc3cc(OC)c(OC)c(OC)c3)c2cc1C`, the GI50 in experiment [1] was 2.09 µM; in [2] it was 1.78 µM; in experiment [3] it was 3.72 µM; in experiment [4] it was 2.19 µM; in experiment [5] it was 2.29 µM; in experiment [6], 2.34 µM. In addition, the figures for the GI50 in [7], in experiment [8] and in experiment [9] were 1.86 µM, 2.95 µM and 2.29 µM, respectively. In addition, the TGI in experiment [1] was found to be 5.5 µM; in experiment [2] it was 3.89 µM; in experiment [3] it was 13.8 µM; in experiment [4] it was 5.62 µM; in experiment [5], 5.75 µM; in [6], 6.03 µM. Moreover, the TGI in [7] came out at 4.79 µM; in experiment [8], 7.24 µM; in [9] it was 5.89 µM. Moreover, the CC50 in [1] stood at 22.4 µM; in [2], 8.91 µM; in experiment [4], 29.5 µM; in experiment [6], 23.4 µM. Also, the LC50 (usually the concentration lethal to half of the exposed cells or organisms) in experiment [3] stood at 39.8 µM; in [5] it was 17.8 µM; in [8] it was 18.6 µM; in [9], 16.2 µM. In experiment [7], this molecule showed an LC50 (concentration giving 50% net cell kill) of 15.8 µM.

As to `COc1cc2c(c(OC)c1OC)/C(=C\c1c(Cl)[nH]c3ccccc13)C(=O)N2`, the GI50 stood at 1.62 µM in experiment [1]; 1.17 µM in experiment [2]; 1.51 µM in experiment [3]; 1.29 µM in [4]; 1.86 µM in [5]; 1.58 µM in experiment [6]. The figures for the 50% growth inhibitory concentration (GI50) in [7], in experiment [8] and in experiment [9] were 0.55 µM, 1.35 µM and 1.86 µM, respectively. In addition, the TGI in experiment [1] was 8.13 µM; in experiment [2], 5.5 µM; in experiment [3], 9.77 µM; in experiment [4], 4.27 µM; in experiment [5] it was 6.61 µM; in experiment [6], 6.31 µM. Besides, the TGI in experiment [7] amounted to 7.08 µM; in experiment [8] it was 5.37 µM; in experiment [9], 9.12 µM. The CC50 in experiment [1] came out at 66.1 µM; in [4], 18.2 µM; in [6], 35.5 µM. Moreover, the median lethal concentration (LC50) in experiment [3] was 77.6 µM; in [5], 30.9 µM; in [8], 36.3 µM; in [9] it was 67.6 µM. In addition, the LC50 (concentration giving 50% net cell kill) in [7] was determined as 42.7 µM.

As to `COc1cc2c(/C=C3/C(=O)Nc4cccc(Cl)c43)c(Cl)n(Cc3cc(OC)c(OC)c(OC)c3)c2cc1C`, the GI50 amounted to 2.95 µM in [1]; 1.91 µM in experiment [2]; 3.98 µM in [3]; 2.88 µM in experiment [4]; 2.88 µM in experiment [5]; 3.02 µM in experiment [6]. Further, the GI50 was determined as 2.45 µM in [7], 3.24 µM in experiment [8] and 3.24 µM in [9]. For the same molecule, the total growth inhibition concentration (TGI) in experiment [1] was found to be 15.1 µM; in experiment [2], 5.13 µM; in experiment [3], 22.9 µM; in experiment [4], 10 µM; in experiment [5], 8.91 µM; in experiment [6] it was 12.6 µM. The TGI turned out to be 14.1 µM in experiment [7], 11.8 µM in experiment [8] and 12 µM in [9]. Moreover, the CC50 amounted to 61.7 µM in experiment [1], 17.4 µM in experiment [2], 51.3 µM in experiment [4] and 40.7 µM in experiment [6]. Also, the 50% lethal concentration (LC50) in experiment [3] was found to be 66.1 µM; in [5], 51.3 µM; in experiment [8], 45.7 µM; in [9], 47.9 µM. Besides, the LC50 (concentration giving 50% net cell kill) in experiment [7] stood at 51.3 µM.

In the case of `COc1ccc2c(c1)/C(=C\c1c(Cl)n(C/C=C/c3ccccc3)c3ccccc13)C(=O)N2`, the GI50 is 1.86 µM in experiment [1]; 2.09 µM in experiment [2]; 2.09 µM in experiment [3]; 1.32 µM in [4]; 2.4 µM in experiment [5]; 2.04 µM in experiment [6]. The GI50 came to 2 µM in [7], 1.91 µM in experiment [8] and 2.24 µM in experiment [9]. In addition, the concentration for total growth inhibition (TGI) was 36.3 µM in experiment [1]; 16.2 µM in experiment [2]; 41.7 µM in [3]; 21.9 µM in experiment [4]; 38.9 µM in [5]; 30.2 µM in [8]. The concentration for total growth inhibition (TGI) in [9] is 37.1 µM.

As for `COc1c(/C=C2/C(=O)Nc3ccc(Cl)cc32)c2ccccc2n1-c1ccccc1`, the 50% growth inhibitory concentration (GI50) in [1] worked out at 4.27 µM; in experiment [2], 9.33 µM; in [3], 8.51 µM; in experiment [4] it was 6.31 µM; in experiment [5], 5.62 µM; in experiment [6], 5.25 µM. For the same molecule, the 50% growth inhibitory concentration (GI50) is 2.34 µM in experiment [7], 8.51 µM in experiment [8] and 9.55 µM in experiment [9]. The TGI in experiment [1] is 13.8 µM; in [2], 24 µM; in experiment [3] it was 24 µM; in experiment [4] it was 25.7 µM; in [5], 18.2 µM; in experiment [6] it was 19.1 µM. Further, the total growth inhibition concentration (TGI) in experiment [7] is 8.91 µM; in [8], 21.9 µM; in [9], 24.6 µM. Moreover, the CC50 in [1] amounted to 52.5 µM; in experiment [2] it was 60.3 µM; in experiment [4] it was 60.3 µM; in [6], 52.5 µM. Moreover, the LC50 turned out to be 66.1 µM in [3], 51.3 µM in experiment [5], 51.3 µM in experiment [8] and 57.5 µM in experiment [9]. The same molecule gave an LC50 (concentration giving 50% net cell kill) in experiment [7] of 58.9 µM.

With `O=C1Nc2ccc(Cl)cc2/C1=C\c1c(Cl)n(CCCc2ccccc2)c2ccccc12`, the GI50 was determined as 2.19 µM in [1]; 2 µM in experiment [2]; 2.45 µM in experiment [3]; 1.95 µM in experiment [4]; 2.04 µM in experiment [5]; 2.82 µM in experiment [6]. The values for the 50% growth inhibitory concentration (GI50) in experiment [7], in experiment [8] and in experiment [9] were 2.88 µM, 1.86 µM and 2.24 µM, respectively. In addition, the TGI was determined as 9.12 µM in experiment [1]; 6.46 µM in experiment [2]; 23.4 µM in experiment [3]; 5.62 µM in experiment [4]; 5.75 µM in experiment [5]; 10.2 µM in experiment [6]. Moreover, the values for the TGI in experiment [7], in experiment [8] and in experiment [9] were 81.3 µM, 9.77 µM and 8.91 µM, respectively. In addition, the CC50 in experiment [1] was 42.7 µM; in [2], 34.7 µM; in experiment [4] it was 19.1 µM; in experiment [6], 50.1 µM. Also, the LC50 in experiment [3] came out at 60.3 µM; in experiment [5], 35.5 µM; in experiment [8], 17.8 µM; in [9], 28.8 µM.

As to `COc1c(/C=C2/C(=O)Nc3ccccc32)c2ccccc2n1-c1ccccc1`, the concentration for 50% growth inhibition (GI50) in experiment [1] was determined as 1.23 µM; in experiment [2], 1.12 µM; in experiment [3], 1.38 µM; in [4] it was 1.05 µM; in [5], 1.48 µM; in [6] it was 2.19 µM. Moreover, the 50% growth inhibitory concentration (GI50) worked out at 0.52 µM in experiment [7], 1.12 µM in [8] and 2.14 µM in experiment [9]. For the same molecule, the TGI in experiment [1] came out at 4.47 µM; in experiment [2], 3.47 µM; in experiment [3] it was 4.07 µM; in experiment [4], 3.24 µM; in experiment [5], 3.98 µM; in [6], 8.51 µM. Further, the figures for the concentration for total growth inhibition (TGI) in experiment [7], in experiment [8] and in experiment [9] were 2.63 µM, 4.07 µM and 8.32 µM, respectively. Also, the CC50 in [1] amounted to 27.5 µM; in experiment [2], 19.1 µM; in experiment [4], 7.94 µM; in [6] it was 30.9 µM. For the same molecule, the LC50 amounted to 15.8 µM in experiment [3], 10.5 µM in experiment [5], 13.2 µM in [8] and 27.5 µM in experiment [9]. The LC50 (concentration giving 50% net cell kill) in [7] stood at 50.1 µM.

For the origin of these results see ChEMBL document CHEMBL3232816, “Substituted E-3-(3-indolylmethylene)1,3-dihydroindol-2-ones with antiproliferative activity. Study of the effects on HL-60 leukemia cells” (2014).
